Measured values from ChEMBL document CHEMBL1129604, “Design, synthesis, and evaluation of nonpeptidic inhibitors of human rhinovirus 3C protease” (J Med Chem, 1996).

Tests used:
[1] = molecular target: T1, Human rhinovirus A protease (Human rhinovirus sp., UniProt Q4U254); test: Inhibition of human rhinovirus 3C protease; parameters: species or system Rhinovirus B
T1 sequence (Q4U254 whole entry): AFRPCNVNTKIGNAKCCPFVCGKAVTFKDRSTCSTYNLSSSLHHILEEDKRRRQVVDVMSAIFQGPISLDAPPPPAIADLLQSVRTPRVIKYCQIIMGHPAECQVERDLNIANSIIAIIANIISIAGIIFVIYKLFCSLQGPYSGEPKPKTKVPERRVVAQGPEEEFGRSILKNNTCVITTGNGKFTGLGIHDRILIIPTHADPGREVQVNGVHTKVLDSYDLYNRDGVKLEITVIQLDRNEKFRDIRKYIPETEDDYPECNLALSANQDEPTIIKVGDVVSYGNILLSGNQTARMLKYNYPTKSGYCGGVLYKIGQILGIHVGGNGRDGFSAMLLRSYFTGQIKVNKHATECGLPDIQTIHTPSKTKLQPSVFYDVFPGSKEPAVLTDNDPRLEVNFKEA
In short: (§1)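 Buffer was 50 mM Tris pH 7.6, 1 mM EDTA, 2% DMSO at 30 °C. Enzyme and inhibitor were preincubated 10 min before substrate start. Fluorescence ex 336/em 490 nm. Ki came from nonlinear fit of initial velocity versus inhibitor.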

HeLa [2] = test: Compound was tested for the 50% toxic concentration against Human Rhinovirus-14 (HRV-14) in Hela cells; format: functional; conditions: read-out: TC50 (the source's name)
In short: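 HI-HeLa cells in MEM with 10% FBS, mock-infected with medium only, resuspended at 8 × 10^5 cells/mL and incubated with compound. After two days, XTT/PMS was added and formazan was read at 450/650 nm. CC50 is the concentration lowering formazan to 50% of compound-free uninfected cells.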

HeLa [3] = test: Compound was tested for the antiviral activity against Human Rhinovirus -14(HRV-14) in HeLa cells; format: functional, cell-based
In short: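 Cell protection assay in HI-HeLa cells (MEM, 10% FBS). Cells were infected with HRV-14 at moi 0.13, resuspended at 8 × 10^5 cells/mL and incubated with compound for two days. XTT/PMS formazan was read at 450/650 nm. EC50 is the concentration restoring formazan to 50% of compound-free uninfected cells.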

[4] = Theuraptic index was reported; format: functional
In short: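 TI is CC50 (uninfected HI-HeLa, XTT formazan) divided by EC50 (HRV-14-infected HI-HeLa, moi 0.13, two days, XTT read at 450/650 nm).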

[5] = molecular target: Prothrombin (Homo sapiens) (UniProt P00734); test: (§2) Percentage inhibition of human thrombin at 100 uM conc of drug
[6] = molecular target: T2, Neutrophil elastase (Homo sapiens) (UniProt P08246); test: (§3) Percentage inhibition of Pancreatic elastase at 100 uM conc of drug
T2 sequence (whole entry): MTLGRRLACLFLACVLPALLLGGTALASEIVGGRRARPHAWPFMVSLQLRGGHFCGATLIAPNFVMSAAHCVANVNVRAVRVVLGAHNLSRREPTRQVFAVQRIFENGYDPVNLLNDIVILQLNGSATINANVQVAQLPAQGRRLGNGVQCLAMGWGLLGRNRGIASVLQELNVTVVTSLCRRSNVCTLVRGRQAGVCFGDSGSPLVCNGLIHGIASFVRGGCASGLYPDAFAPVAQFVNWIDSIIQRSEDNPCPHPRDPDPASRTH

Enterovirus [7] = test: Compound was tested for the inhibitory activity of compound towards human rhinovirus-16 3C protease; format: functional, organism-based
In short: (§4)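 3CP from HRV-16, -2 or -89 was cloned from infected-HeLa cDNA (3A C-terminus–3B–3C region), expressed in E. coli and purified. The same FRET assay (1 μM DABCYL/EDANS peptide, 50 mM Tris pH 7.6, 1 mM EDTA, 2% DMSO, 30 °C, 10 min preincubation) was run at 100–200 nM enzyme. Ki was obtained by nonlinear regression of initial velocities.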

[8] = Percentage inhibition of Cathepsin (human liver) at 10 uM conc of drug
[9] = molecular target: Chymotrypsinogen A (Bos taurus) (UniProt P00766); test: Percentage inhibition of bovine chymotrypsin at 50 uM conc of drug
[10] = molecular target: T3, Serine protease 1 (Bos taurus) (UniProt P00760); test: (§5) Percentage inhibition of bovine trypsin at 100 uM conc of drug
T3 sequence (whole entry): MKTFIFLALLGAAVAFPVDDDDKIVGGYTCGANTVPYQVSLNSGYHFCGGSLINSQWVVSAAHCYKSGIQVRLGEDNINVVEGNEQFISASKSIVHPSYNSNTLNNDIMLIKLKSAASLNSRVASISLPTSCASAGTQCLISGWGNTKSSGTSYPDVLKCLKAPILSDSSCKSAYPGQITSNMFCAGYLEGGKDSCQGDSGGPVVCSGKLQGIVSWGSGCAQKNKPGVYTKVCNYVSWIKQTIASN

Enterovirus [11] = test: Compound was tested for the inhibitory activity of compound towards human rhinovirus 3C protease; format: functional, organism-based; in short: as §1
Enterovirus [12] = test: Compound was tested for the inhibitory activity of compound towards human rhinovirus-2 3C protease; format: functional, organism-based; in short: as §4
Enterovirus [13] = test: Compound was tested for the inhibitory activity of compound towards human rhinovirus-89 3C protease; format: functional, organism-based; in short: as §4
[14] = (§6) Percentage inhibition of Cathepsin (human liver) at 100 uM conc of drug
[15] = molecular target: Chymotrypsinogen A (Bos taurus) (UniProt P00766); test: (§7) Percentage inhibition of bovine chymotrypsin at 100 uM conc of drug
[16] = molecular target: Chymotrypsinogen A (Bos taurus) (UniProt P00766); test: as §7; format: functional
[17] = molecular target: Prothrombin (Homo sapiens) (UniProt P00734); test: as §2; format: functional
[18] = as §6; format: functional
[19] = molecular target: T2, Neutrophil elastase (Homo sapiens); test: as §3; format: functional
[20] = molecular target: T3, Serine protease 1 (Bos taurus); test: as §5; format: functional

With COc1cccc(CN2C(=O)C(=O)c3cc(C(N)=O)ccc32)c1 the Ki [1] was 0.029 µM, the CC50 (HeLa [2]) was 20 µM and the EC50 (HeLa [3]) was over 20 µM.
With COC(=O)c1ccc2c(c1)C(=O)C(=O)N2C the TI [4] was over 2, the Ki [1] was 30 µM and the CC50 (HeLa [2]) was over 100 µM. It also gave an EC50 (HeLa [3]) of 56 µM.
CN1C(=O)C(=O)c2cc(Cl)ccc21 showed a Ki [1] of 59 µM.
For NC(=O)c1ccc2c(c1)C(=O)C(=O)N2Cc1cc(O)cc(O)c1, the Ki [1] was 0.004 µM, the CC50 (HeLa [2]) was over 100 µM and the EC50 (HeLa [3]) was over 100 µM.
Compound NC(=O)c1ccc2c(c1)C(=O)C(=O)N2Cc1ccc2cc(O)ccc2c1 has a Ki [1] of 0.004 µM.
Work on CN1C(=O)C(=O)c2cc([S+](C)[O-])ccc21 (configuration not stated) yielded a Ki [1] of 8.2 µM.
Compound NC(=O)c1ccc2c(c1)C(=O)C(=O)N2Cc1ccc2ccccc2c1 has a Ki [1] of 0.004 µM, a CC50 (HeLa [2]) of 10 µM and an EC50 (HeLa [3]) of over 10 µM.
In the case of COc1ccc2cc(CN3C(=O)C(=O)c4cc(C(N)=O)ccc43)ccc2c1, the Ki [1] is reported as 0.003 µM.
NC(=O)c1ccc2c(c1)C(=O)C(=O)N2Cc1cc2ccccc2s1 showed an inhibition [5] of 0%, an inhibition [6] of 0% and a Ki (Enterovirus [7]) of 0.012 µM. The CC50 (HeLa [2]) was 5.6 µM, the inhibition [8] was 0% and the inhibition [9] was 25%. The inhibition [10] was 0%, the EC50 (HeLa [3]) was over 5.6 µM and the Ki (Enterovirus [11]) was 0.002 µM. It also gave a Ki (Enterovirus [12]) of 0.0052 µM and a Ki (Enterovirus [13]) of 0.0011 µM.
For CNC(=O)c1ccc2c(c1)C(=O)C(=O)N2C, the Ki [1] was 12 µM.
NC(=O)c1ccc2c(c1)C(=O)C(=O)N2CCCc1ccccc1 showed a Ki [1] of 0.027 µM, a CC50 (HeLa [2]) of 7.1 µM and an EC50 (HeLa [3]) of over 7.1 µM.
Compound CC(=O)c1ccc2c(c1)C(=O)C(=O)N2C has a Ki [1] of 1.2 µM.
Work on Cc1ccc(CN2C(=O)C(=O)c3cc(C(N)=O)ccc32)cc1C yielded a Ki [1] of 0.006 µM.
For CN1C(=O)C(=O)c2cc([N+](=O)[O-])ccc21, the Ki [1] was 9.7 µM.
Compound COc1cc(CN2C(=O)C(=O)c3cc(C(N)=O)ccc32)cc(OC)c1 has a Ki [1] of 0.025 µM.
NC(=O)c1ccc2c(c1)C(=O)C(=O)N2Cc1ccc(-c2ccccc2)cc1 gave a Ki [1] of 0.048 µM.
In the case of CN1C(=O)C(=O)c2cc(I)ccc21, the TI [4] is reported as over 1, the Ki [1] is reported as 30 µM and the CC50 (HeLa [2]) is reported as over 100 µM. The EC50 (HeLa [3]) was 71 µM.
Work on CN1C(=O)C(=O)c2ccccc21 yielded a Ki [1] of over 100 µM.
Work on CN(C)C(=O)c1ccc2c(c1)C(=O)C(=O)N2C yielded a Ki [1] of 33 µM.
With NC(=O)c1ccc2c(c1)C(=O)C(=O)N2Cc1ccccc1 the TI [4] was 3.5, the Ki [1] was 0.019 µM and the CC50 (HeLa [2]) was 50.1 µM. For the same compound, the EC50 (HeLa [3]) was 14.1 µM.
CN1C(=O)C(=O)c2cc(C(N)=O)ccc21 gave a TI [4] of 4, an inhibition [5] of 0% and an inhibition [6] of 0%. The Ki (Enterovirus [7]) was 0.04 µM, the CC50 (HeLa [2]) was 270 µM and the inhibition [10] was 0%. The EC50 (HeLa [3]) was 66 µM, the Ki (Enterovirus [11]) was 0.051 µM and the Ki (Enterovirus [12]) was 0.077 µM. It also gave a Ki (Enterovirus [13]) of 0.035 µM, an inhibition [14] of 0% and an inhibition [15] of 0%.
In the case of CN1C(=O)C(=O)c2cc(C(=O)O)ccc21, the Ki [1] is reported as 10 µM, the CC50 (HeLa [2]) is reported as over 100 µM and the EC50 (HeLa [3]) is reported as over 100 µM.
CN1C(=O)C(=O)c2cc(C#N)ccc21 gave a Ki [1] of 51 µM.
In the case of NC(=O)c1ccc2c(c1)C(=O)C(=O)N2C/C=C/c1ccccc1, the inhibition [16] is reported as 67%, the TI [4] is reported as 1.5 and the inhibition [17] is reported as 34%. It also gave a CC50 (HeLa [2]) of 9.6 µM, an inhibition at 100 µM [18] of 27% and an EC50 (HeLa [3]) of 6.3 µM. For the same compound, the inhibition [19] was 40%, the inhibition [20] was 0% and the Ki (Enterovirus [11]) was 0.011 µM.
CN1C(=O)C(=O)c2cc(C(N)=S)ccc21 showed a Ki [1] of 11 µM.
For Cc1ccc(CN2C(=O)C(=O)c3cc(C(N)=O)ccc32)cc1, the Ki [1] was 0.01 µM.
For NC(=O)c1ccc2c(c1)C(=O)C(=O)N2Cc1cccc(O)c1, the Ki [1] was 0.011 µM, the CC50 (HeLa [2]) was 20 µM and the EC50 (HeLa [3]) was over 20 µM.
